Published values collected from several papers.
Protocols differ between the studies behind these lines.
Read-out: metabolic stability

CC1(CN)CCN(c2cnc3c(Sc4ccncc4Cl)n[nH]c3n2)CC1  half-life (mouse; liver microsomes): 630 min
CC(C)Oc1ccc(S(=O)(=O)c2ccc(Oc3cc(OCC(N)=O)c(C(=O)C(Cl)Cl)cc3[N+](=O)[O-])cc2)cc1  half-life (mouse; liver microsomes; 20 µM): 7.2 min
O=C(O)Cc1ccccc1Nc1c(Cl)cccc1Cl  half-life (mouse; liver microsomes): 60.8 min
CCOc1ccc2ccc(=O)oc2c1  half-life (male CD-1 mouse; hepatocytes; 1 µM): < 15 min
O=c1ccc2cc(O)ccc2o1  half-life (mouse; liver microsomes; 20 µM): 8.22 min
O=C(c1ccc(F)cc1)C1CCN(CCn2c(=O)[nH]c3ccccc3c2=O)CC1  half-life (mouse; liver microsomes): 22.8 min
O=c1ccc2ccc(O)cc2o1  half-life (mouse; liver microsomes): 2 min
O=C1CCC(N2Cc3cc(Nc4noc5cc(F)ccc45)ccc3C2=O)C(=O)N1 (centres unmarked)  half-life (CD-1 mouse; hepatocytes): > 216 min
